Activity calls are given as the source filed them. The rule behind the calls is not given here.
Legend:
SW480 = assay: Effect on E-cadherin-bound beta-catenin levels in human SW480 cells at 2 to 8 uM incubated for 24 hrs by Western blot analysis; assay type: functional, cell-based; details: dose 2-8 µM
Summary of the method: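 SW480 cells at 1 × 10^6 cells/mL were treated with a range of inhibitor concentrations for 24 h. Cells were lysed in Tris/NaCl/NP-40/deoxycholate/SDS buffer with protease inhibitors. Lysates were run on 8% SDS-PAGE and blotted to nitrocellulose. Blots were probed overnight at 4 °C for total β-catenin (mostly the E-cadherin-bound pool), active β-catenin (dephosphorylated S37/T41), cyclin D1, c-myc and β-tubulin. Detection used infrared secondary antibodies. Duplicate.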

[1] = biological target: T1, beta-catenin-B-cell lymphoma 9 protein complex (Homo sapiens, UniProt P35222); assay: Inhibition of protein interaction between beta-catenin (unknown origin)/BCL9 (unknown origin) by Alpha-screen competitive inhibition assay; assay type: protein-complex assay
T1 sequence (P35222 whole entry): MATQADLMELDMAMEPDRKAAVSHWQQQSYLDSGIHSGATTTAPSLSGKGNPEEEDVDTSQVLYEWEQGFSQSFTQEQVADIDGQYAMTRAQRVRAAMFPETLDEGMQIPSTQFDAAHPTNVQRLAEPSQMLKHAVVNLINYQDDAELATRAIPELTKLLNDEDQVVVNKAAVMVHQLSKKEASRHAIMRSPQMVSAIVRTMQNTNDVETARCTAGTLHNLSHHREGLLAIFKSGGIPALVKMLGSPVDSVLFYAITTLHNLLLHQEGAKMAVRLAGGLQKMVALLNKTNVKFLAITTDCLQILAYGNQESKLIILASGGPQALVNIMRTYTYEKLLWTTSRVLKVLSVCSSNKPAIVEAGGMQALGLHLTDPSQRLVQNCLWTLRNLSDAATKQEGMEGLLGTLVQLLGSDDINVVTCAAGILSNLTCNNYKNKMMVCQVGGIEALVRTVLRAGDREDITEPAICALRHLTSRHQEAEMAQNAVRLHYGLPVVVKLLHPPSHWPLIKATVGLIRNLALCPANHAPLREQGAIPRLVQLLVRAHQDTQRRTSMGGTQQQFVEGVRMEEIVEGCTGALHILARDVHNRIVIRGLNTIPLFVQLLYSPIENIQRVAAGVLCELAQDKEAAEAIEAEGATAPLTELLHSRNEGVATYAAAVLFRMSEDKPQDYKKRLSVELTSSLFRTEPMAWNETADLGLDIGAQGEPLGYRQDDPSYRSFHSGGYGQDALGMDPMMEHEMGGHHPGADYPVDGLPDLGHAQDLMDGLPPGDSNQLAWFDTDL
T1 sequence (O00512 whole entry): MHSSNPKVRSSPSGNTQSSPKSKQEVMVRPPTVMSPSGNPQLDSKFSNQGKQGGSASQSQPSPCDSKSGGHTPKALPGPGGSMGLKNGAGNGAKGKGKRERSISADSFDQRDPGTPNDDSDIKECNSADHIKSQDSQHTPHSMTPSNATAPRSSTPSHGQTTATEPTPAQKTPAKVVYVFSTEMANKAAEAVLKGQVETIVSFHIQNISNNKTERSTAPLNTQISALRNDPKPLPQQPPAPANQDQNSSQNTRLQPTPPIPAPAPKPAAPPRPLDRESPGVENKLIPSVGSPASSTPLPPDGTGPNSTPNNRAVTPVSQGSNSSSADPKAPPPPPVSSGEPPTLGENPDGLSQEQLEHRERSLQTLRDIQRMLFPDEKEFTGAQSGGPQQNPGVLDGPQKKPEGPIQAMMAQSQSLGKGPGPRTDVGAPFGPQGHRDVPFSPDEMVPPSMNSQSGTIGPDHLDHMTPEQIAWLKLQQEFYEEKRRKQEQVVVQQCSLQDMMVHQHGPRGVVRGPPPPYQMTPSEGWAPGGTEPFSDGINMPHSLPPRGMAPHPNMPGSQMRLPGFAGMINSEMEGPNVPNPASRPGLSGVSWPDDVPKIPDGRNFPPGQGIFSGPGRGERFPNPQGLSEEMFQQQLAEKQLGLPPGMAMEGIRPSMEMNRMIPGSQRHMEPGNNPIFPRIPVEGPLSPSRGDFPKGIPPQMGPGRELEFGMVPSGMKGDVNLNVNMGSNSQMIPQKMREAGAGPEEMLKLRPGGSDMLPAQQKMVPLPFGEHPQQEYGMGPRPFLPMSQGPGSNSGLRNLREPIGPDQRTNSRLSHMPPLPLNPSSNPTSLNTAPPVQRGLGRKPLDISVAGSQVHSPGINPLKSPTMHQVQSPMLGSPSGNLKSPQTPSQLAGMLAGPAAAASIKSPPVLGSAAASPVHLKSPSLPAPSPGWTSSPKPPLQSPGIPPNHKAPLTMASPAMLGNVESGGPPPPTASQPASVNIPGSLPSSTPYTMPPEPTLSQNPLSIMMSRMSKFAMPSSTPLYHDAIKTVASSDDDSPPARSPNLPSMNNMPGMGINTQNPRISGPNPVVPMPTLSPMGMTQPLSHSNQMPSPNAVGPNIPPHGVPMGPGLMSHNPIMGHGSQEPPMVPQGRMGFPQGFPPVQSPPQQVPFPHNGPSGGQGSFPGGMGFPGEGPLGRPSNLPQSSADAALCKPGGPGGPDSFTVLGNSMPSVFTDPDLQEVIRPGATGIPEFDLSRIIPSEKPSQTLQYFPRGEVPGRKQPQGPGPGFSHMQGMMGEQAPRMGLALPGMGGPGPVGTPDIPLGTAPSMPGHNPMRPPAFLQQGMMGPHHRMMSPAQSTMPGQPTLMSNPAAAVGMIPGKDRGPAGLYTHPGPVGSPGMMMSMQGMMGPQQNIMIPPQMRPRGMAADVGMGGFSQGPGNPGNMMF
Summary of the method: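 Purified His6-tagged full-length β-catenin (40 nM) preincubated with biotinylated BCL9 (5 nM) for 30 min at 4 °C. Inhibitor dilutions then added, 1 h at 4 °C, followed by donor and acceptor beads (10 μg/mL final) for 1 h at 4 °C. IC50 obtained by nonlinear least-squares fit and converted to Ki by the Nikolovska-Coleska method. Triplicate, mean ± SD.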

In the case of Cl.Cl.O=C(Nc1ccc(O[C@H]2CCNC2)c(-c2ccc(F)cc2)c1)c1ccc(O[C@H]2CCNC2)c(-c2ccc3ccsc3c2)c1, the Activity (SW480) is reported as “inactive”.

Work on Cl.Cl.O=C(Nc1ccc(O[C@H]2CCNC2)c(-c2ccc(F)cc2)c1)c1ccc(O[C@H]2CCNC2)c(-c2ccc(F)c(F)c2)c1 yielded a Ki [1] of 2.1 µM.
